Screening data from PubChem BioAssay.
ABCB1 inh = inhibitors of human ABCB1 transporter, ABCG2 counter-screen; P08183; hit rate 0.067% among 190,000; CCRF-Adr cells, JC-1 efflux, flow cytometry; inhibition, % at 6.6 µM; in the data active means inhibition above about 40%;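 further: 0% = vehicle and 100% = reference inhibitor; higher value means more JC-1 retained so stronger ABCB1 efflux block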
MT stabilizer = stabilizes microtubules in HeLa cells. hit rate 0.83% among 200,000. HeLa tubulin immunostaining HCS, 24 h; share of cells brighter than vehicle mean+2SD. % tubulin-high responders, % at 10 µM. AID 2205;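 active means plate Z-score above 3 for both tubulin-high and condensed-nucleus cell shares, with cell loss under 80%, at 10 µM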;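 further: anti alpha tubulin signal scored within the nucleus-defined area of each cell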
b-catenin transl = alters nuclear translocation of beta-catenin in HeLa cells. immunofluorescence imaging. nuclear translocation activity, % at 5 µM. hit rate 0.3% among 190,000. AID 1665;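 active means nuclear translocation activity above 50% at 5 µM, with a well cell count of 50 or more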;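 further: per-cell ratio of nuclear to cytoplasmic median beta-catenin stain intensity; plate controls were DMSO negative control for no effect and GSK-3 inhibitor IX positive control for full effect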
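System: Human HeLa cells, endogenous beta-catenin | Compound dosing: 5 µM primary, 0.02–20 µM confirmation | Timing: 24 h compound exposure at 37°C, 5% CO2 | Measured by: Fluorescence imaging of beta-catenin antibody stain plus DAPI | Read-out basis: % activation of per-cell nuclear versus cytoplasmic median beta-catenin signal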
ABCG2 inh = inhibitors of human ABCG2 transporter, ABCB1 counter-screen; Q9UNQ0; IgMXP3 cells, JC-1 efflux, flow cytometry; inhibition, % at 6.6 µM; hit rate 0.1% among 190,000;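 active means inhibition above 80%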;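 further: 0% = DMSO and 100% = nicardipine control wells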
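Incubation: cells with compound and JC-1, 10 min at 25 °C, rotating, no wash / Test system: IgMXP3 (ABCG2) plus far-red-tagged CCRF-Adr (ABCB1) cells / Compound dosing: one concentration, 6.6 µM final / Also added: JC-1 fluorescent substrate / Evaluation: efflux inhibition in percent versus controls / Detection: flow cytometry, 530 nm JC-1 signal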
PKD1 inh = PKD1 (human) kinase inhibition; PKD1 kinase fluorescence polarization assay; inhibition, % (test concentration not listed); hit rate 0.056% among 200,000; Q15139; in the data active means inhibition above about 50%
* = called active by the depositor; nt = not tested or not shown. The list is not random: actives were taken first. Their share in the collection is about 1%.

SMILES | ABCB1 inh | MT stabilizer | b-catenin transl | ABCG2 inh | PKD1 inh
O=C(CSCc1ccccc1)Nc1ccc(Cl)cn1 | 0 | 4 | 0 | 0 | -3
Cc1[nH]c(=O)[nH]c(=O)c1CSCC(=O)OCC(=O)Nc1ccccn1 | nt | nt | -1 | nt | nt
Cc1cccc(C(=O)Nc2sc3c(c2C#N)CCCCC3)c1 | 0 | 3 | -1 | 1 | -5
C=CCn1c(C)cc(C2=NNC(=NCc3ccccc3)SC2)c1C | 2 | 15* | 37 | 8 | -6
COC(=O)C(C(=O)OC)C(C)C(C(=O)OC)C(=O)OC | 0 | 2 | nt | 0 | -4
O=C(CN1CCCc2ccccc21)N/N=C/c1c(O)ccc2ccccc12 | 0 | 9 | 14 | 4 | 7
COc1ccccc1N1CCN(C(=O)C2c3ccccc3Oc3ccccc32)CC1 | 1 | 26* | 95* | 8 | -2
CN(C)c1nc(OCCOC(=O)COc2ccc(Cl)cc2Cl)nc(N(C)C)n1 | 2 | 2 | -7 | 25 | 0
COC(=O)C1=C(N)Oc2cc(N(C)C)ccc2C1c1ccccc1OC (configuration not stated) | 1 | 27* | 1 | 9 | 4
CCCCCOc1ccc(Br)cc1CSC(=N)N | 0 | 14 | 89* | 0 | 3
COc1ccc2nc(C)cc(SCC(=O)N/N=C/c3cccc4ccccc34)c2c1 | 0 | 41 | 77* | 0 | -3
Cc1ccc(C2c3c(-c4ccccc4O)n[nH]c3C(=O)N2Cc2ccncc2)cc1 (configuration not stated) | 4 | 27* | -1 | 4 | -7
O=C(COC(=O)c1ccc(Br)cc1)Nc1ccccc1Br | 1 | 4 | 0 | 11 | 2
O=[N+]([O-])c1ccccc1-c1ccc(C(=S)N2CCCC2)o1 | 1 | 4 | -1 | 21 | -1
COC(=O)C(NC(=O)c1ccc(C)cc1)(Nc1cccc(C)n1)C(F)(F)F (configuration not stated) | 0 | 2 | -1 | 5 | -15
COc1cc(OC)c(C2=NOC(C(=O)NCCc3ccccc3)C2)cc1Cl (configuration not stated) | 1 | 2 | -2 | 14 | -7
Cc1ccc(Oc2c(CO)c(-c3ccccc3)nn2C)cc1 | 2 | 18* | 1 | 10 | 1
COC(=O)C1=C(C)NC2=C(C(=O)c3ccccc32)C1c1cccc(OC)c1 (configuration not stated) | nt | nt | 1 | nt | nt
CCN1C(=O)C(F)(CC)C(=O)c2ccccc21 (configuration not stated) | -1 | 7 | 2 | -4 | 12
Cc1cccc(Oc2ncnc3oc(-c4ccccc4)cc23)c1C | 0 | 1 | 0 | 0 | 2
Cc1ccccc1NC(=O)CSc1nc2cc3c(cc2cc1C)CCC3 | 2 | 36* | nt | 9 | -7
COc1ccc(-c2c/c(=N\c3nc(-c4ccccc4)c(C)s3)c3ccccc3o2)cc1O | 0 | 7 | 165* | -1 | -5
COc1ccccc1NC(=S)NC(=O)/C=C/c1ccco1 | 0 | 4 | 0 | 0 | -4
Cc1ccc(S(=O)(=O)N(C)C)cc1NC(=O)COC(=O)c1ccc2c(c1)OCCO2 | 2 | 1 | -1 | 26 | 5
O=C(CSc1nc(-c2ccco2)cc(C(F)(F)F)n1)Nc1ccccc1C(F)(F)F | 0 | 2 | 2 | 1 | 0
SMILES | ABCB1 inh | MT stabilizer | b-catenin transl | ABCG2 inh | PKD1 inh
N=C1C(c2nc3ccccc3c(=O)[nH]2)=C(O)CN1c1ccccc1 | -2 | 42* | nt | -2 | -4
CCOC(=O)C1=C(N)n2c(s/c(=C\c3ccco3)c2=O)=C(C(=O)OCC)C1c1ccco1 (configuration not stated) | 1 | 47* | 55* | 3 | -7
Cc1nc(N2CCC(C)CC2)c2oc3ccccc3c2n1 | 2 | 24* | 1 | 4 | -5
CCc1cc(=O)oc2cc3occ(-c4ccc(OC)c(F)c4)c3cc12 | 2 | 10 | 66* | 20 | -3
Cc1ccc(C(=O)c2cc([N+](=O)[O-])ccc2N2CCOCC2)cc1 | 1 | 18* | 8 | 9 | -10
COc1cccc(OC)c1C(=O)Nc1cc(C)nn1-c1nc2ccccc2[nH]1 | 1 | 9.3* | 0 | 4 | -3
N#C/C(=C\c1ccncc1)c1nc2ccccc2[nH]1 | 0 | 5 | 1 | 5 | -5
CC(Oc1ccc(Cl)cc1Cl)C(=O)Nc1ccncc1 (configuration not stated) | 1 | 56* | 52* | 7 | -9
COc1cc(CNc2ccc(C)c(C)c2)cc(OC)c1OC | 1 | 31 | 107* | 3 | -5
